Laboratory results published in ChEMBL document CHEMBL1151765, “Rational design of substituted diarylureas: a scaffold for binding to G-quadruplex motifs” (J Med Chem, 2008).
The source made the active and inactive calls. The calls are words filed in the database; no cut-off is given here.

Columns and labels:
MCF7 [1] = assay: Selectivity ratio of IC50 for human MCF7 cells to IC50 for human WI38 cells
A549 [2] = assay: Selectivity ratio of IC50 for human A549 cells to IC50 for human WI38 cells
Homo sapiens = organism: Homo sapiens; assay: Binding affinity to biotin-labeled human telomeric d[AG3(T2AG3)3] sequence by surface plasmon resonance analysis
Method in brief: (§1)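 Streptavidin chip with 5′-biotinylated DNA immobilized to 350-400 RU; blank reference flow cell. Run in 10mM HEPES, 100mM KCl, 3mM EDTA, P20 surfactant, pH 7.3, 25°C. Ligand 1nM to 10µM (from 20mM DMSO stock) injected at 50µl/min for 5–10 min to steady state, then 10 min buffer dissociation; glycine pH 2.0 regeneration between cycles.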

[3] = molecular target: T1, Telomerase reverse transcriptase (Homo sapiens, UniProt O14746); assay: Inhibition of telomerase by TRAP-LIG assay
T1 sequence (O14746 whole entry): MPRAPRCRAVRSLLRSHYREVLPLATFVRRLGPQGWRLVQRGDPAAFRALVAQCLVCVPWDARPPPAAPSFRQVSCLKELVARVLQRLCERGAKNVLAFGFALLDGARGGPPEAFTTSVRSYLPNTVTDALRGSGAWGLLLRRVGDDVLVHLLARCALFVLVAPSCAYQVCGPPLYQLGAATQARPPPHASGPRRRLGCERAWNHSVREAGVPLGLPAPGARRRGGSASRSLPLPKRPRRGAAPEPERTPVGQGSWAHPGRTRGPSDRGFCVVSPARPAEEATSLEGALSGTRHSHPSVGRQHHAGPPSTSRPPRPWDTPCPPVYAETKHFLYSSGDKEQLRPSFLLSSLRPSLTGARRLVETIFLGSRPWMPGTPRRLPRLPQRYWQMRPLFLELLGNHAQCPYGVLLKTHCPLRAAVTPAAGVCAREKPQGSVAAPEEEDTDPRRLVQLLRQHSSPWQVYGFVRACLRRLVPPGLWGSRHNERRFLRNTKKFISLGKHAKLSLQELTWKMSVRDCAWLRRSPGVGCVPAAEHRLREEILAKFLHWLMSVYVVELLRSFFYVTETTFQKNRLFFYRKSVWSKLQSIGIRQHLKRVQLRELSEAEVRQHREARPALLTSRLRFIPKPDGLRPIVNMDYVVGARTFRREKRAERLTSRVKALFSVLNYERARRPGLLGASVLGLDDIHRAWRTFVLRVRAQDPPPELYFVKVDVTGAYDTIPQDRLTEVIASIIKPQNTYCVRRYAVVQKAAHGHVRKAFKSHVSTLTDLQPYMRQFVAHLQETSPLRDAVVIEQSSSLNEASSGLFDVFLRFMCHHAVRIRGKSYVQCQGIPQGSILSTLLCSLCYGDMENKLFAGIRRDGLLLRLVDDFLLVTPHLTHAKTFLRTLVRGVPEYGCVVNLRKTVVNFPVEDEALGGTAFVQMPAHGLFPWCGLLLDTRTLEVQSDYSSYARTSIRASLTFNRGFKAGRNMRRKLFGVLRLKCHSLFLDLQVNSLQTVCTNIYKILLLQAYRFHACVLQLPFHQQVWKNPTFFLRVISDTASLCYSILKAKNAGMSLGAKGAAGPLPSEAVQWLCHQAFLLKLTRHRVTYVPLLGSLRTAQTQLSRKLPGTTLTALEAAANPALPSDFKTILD

[4] = Stabilization of d[(TA)2GC(TA)2T6(TA)2]GC(TA)2 sequence of duplex DNA assessed as change in melting temperature at 1 uM by FRET assay
Method in brief: (§2)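 Dual-labelled FAM/TAMRA oligos at 400nM in 60mM KCl potassium cacodylate buffer, pH 7.4, heated to 85 °C for 10 min, then cooled. Ligand added to 1µM; buffer alone as negative control. Excitation 450–495nm, emission read at 515–545nm every 0.5 °C from 30–100 °C. ΔTm is ligand Tm minus control Tm, from four experiments ± maximum sd; c-kit1 curves fitted to sigmoids.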

[5] = Stabilization of d[AGAG3AG2GCGCTG3AG2AG3GCT] sequence of c-kit1 G-quadruplex DNA assessed as change in melting temperature at 1 uM by FRET assay; method in brief: as §2
[6] = Stabilization of d[G3(T2AG3)3] sequence of F21T telomeric G-quadruplex DNA assessed as change in melting temperature at 1 uM by FRET assay
Method in brief: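 Dual-labelled oligo (5′-FAM, 3′-TAMRA) at 400nM in FRET buffer (60mM KCl, K cacodylate, pH 7.4), heated to 85 °C for 10 min, cooled to room temperature. Ligand added from DMSO dilution. Excitation 450–495nm, emission 515–545nm, read every 0.5 °C from 30–100 °C. ΔTm from four experiments: averaged ligand Tm minus averaged buffer-control Tm, ± maximum sd.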

[7] = Stabilization of d[C3G3CG3CGCGAG3AG4AG2] sequence of c-kit2 G-quadruplex DNA assessed as change in melting temperature at 1 uM by FRET assay; method in brief: as §2
[8] = molecular target: T1, Telomerase reverse transcriptase; assay: Inhibition of telomerase at 50 uM by TRAP-LIG assay relative to control
[9] = Cytotoxicity against human WI38 cells after 96 hrs by SRB assay; assay type: cell-based; settings: WI-38, 96 h
[10] = Stabilization of d[G3(T2AG3)3] sequence of F21T telomeric G-quadruplex DNA assessed as change in melting temperature at 1 uM by FRET assay relative to BRACO-19 in presence of calf thymus DNA
Method in brief: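 F21T FRET melting with ligand at 1µM in the presence of calf thymus DNA competitor at increasing bp concentrations. Retained stabilization, from three experiments, normalized to the ligand's ΔTm with no competitor (100%) ± normalized sd.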

[11] = Binding affinity to biotin-labeled d[CGA2T2CGTCTC2GA2T2CG] sequence of duplex DNA by surface plasmon resonance analysis; method in brief: as §1
MCF7 [12] = assay: Cytotoxicity against human MCF7 cells after 96 hrs by SRB assay; assay type: functional, cell-based; settings: MCF7, 96 h
A549 [13] = assay: Cytotoxicity against human A549 cells after 96 hrs by SRB assay; assay type: functional, cell-based; settings: A549, 96 h
MCF7 [14] = assay: Cytotoxicity against human MCF7 cells assessed as population doubling at 2 uM after 1 week […] relative to control; assay type: functional
Method in brief: (§3)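 MCF7 cells (1×10^5) treated with sub-cytotoxic ligand concentrations for 1 week, biweekly dosing. Cells counted by haemocytometer; population doublings n = (log Pn – log P0)/log2. Values normalized to vehicle control (100%) ± sd, two independent concentrations per ligand.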

MCF7 [15] = assay: Cytotoxicity against human MCF7 cells assessed as cell senescence at 3.5 uM after 1 week by beta-galactosidase assay; assay type: functional
MCF7 [16] = assay: Cytotoxicity against human MCF7 cells assessed as population doubling at 3.50 uM after 1 week […] relative to control; assay type: functional; method in brief: as §3
MCF7 [17] = assay: Cytotoxicity against human MCF7 cells assessed as cell senescence at 2 uM after 1 week by beta-galactosidase assay; assay type: functional

CN(C)c1ccc(Nc2c3ccc(NC(=O)CCN4CCCC4)cc3nc3cc(NC(=O)CCN4CCCC4)ccc23)cc1
Ratio IC50 (MCF7 [1]): 4.3 | Ratio IC50 (A549 [2]): 4.5 | KA (Homo sapiens): 31 ×10⁶ /M | EC50 [3]: 6.3 µM | change in melting temperature (ΔTm) [4]: 11.2 °C | change in melting temperature (ΔTm) [5]: 20.1 °C | change in melting temperature (ΔTm) [6]: 25.9 °C | change in melting temperature (ΔTm) [7]: 25.3 °C | Activity [8]: inactive | IC50 [9]: 10.7 µM | Activity [10]: Active | KA [11]: 0.5 ×10⁶ /M

O=C(CCCN1CCCC1)Nc1cccc(NC(=O)c2ccc(NC(=O)Nc3ccc(C(=O)Nc4cccc(NC(=O)CCCN5CCCC5)c4)cc3)cc2)c1
IC50 (MCF7 [12]): 19.5 µM | Ratio IC50 (MCF7 [1]): 1.3 | Ratio IC50 (A549 [2]): 1.3 | change in melting temperature (ΔTm) [4]: 5.5 °C | change in melting temperature (ΔTm) [6]: 3.3 °C | change in melting temperature (ΔTm) [7]: 6.5 °C | IC50 [9]: > 25 µM | IC50 (A549 [13]): 19.4 µM

C[n+]1ccc(-c2c3nc(c(-c4cc[n+](C)cc4)c4ccc([nH]4)c(-c4cc[n+](C)cc4)c4ccc([nH]4)c(-c4cc[n+](C)cc4)c4nc2C=C4)C=C3)cc1
Activity [8]: inactive

O=C(CCN1CCCC1)Nc1cccc(NC(=O)c2cccc(NC(=O)Nc3cccc(C(=O)Nc4cccc(NC(=O)CCN5CCCC5)c4)c3)c2)c1
IC50 (MCF7 [12]): 14.4 µM | Ratio IC50 (A549 [2]): 0.4 | change in melting temperature (ΔTm) [4]: 2.8 °C | change in melting temperature (ΔTm) [5]: 6.7 °C | change in melting temperature (ΔTm) [6]: 14.1 °C | change in melting temperature (ΔTm) [7]: 15.3 °C | IC50 [9]: 19.5 µM | IC50 (A549 [13]): > 50 µM | Activity [10]: Active

CN(C)CCC(=O)Nc1ccc(NC(=O)c2cccc(NC(=O)Nc3cccc(C(=O)Nc4ccc(NC(=O)CCN(C)C)cc4)c3)c2)cc1
IC50 (MCF7 [12]): 12.2 µM | Ratio IC50 (A549 [2]): 1 | change in melting temperature (ΔTm) [4]: 0.1 °C | change in melting temperature (ΔTm) [5]: 2.9 °C | change in melting temperature (ΔTm) [6]: 12.3 °C | change in melting temperature (ΔTm) [7]: 13.6 °C | IC50 [9]: > 50 µM | IC50 (A549 [13]): > 50 µM | Activity [10]: Active

O=C(CCN1CCOCC1)Nc1ccc(NC(=O)c2cccc(NC(=O)Nc3cccc(C(=O)Nc4ccc(NC(=O)CCN5CCOCC5)cc4)c3)c2)cc1
IC50 (MCF7 [12]): 40.6 µM | change in melting temperature (ΔTm) [4]: 0.2 °C | change in melting temperature (ΔTm) [6]: 1 °C | change in melting temperature (ΔTm) [7]: 1.3 °C | IC50 [9]: > 50 µM | IC50 (A549 [13]): > 50 µM

O=C(CN1CCCC1)Nc1cccc(NC(=O)c2cccc(NC(=O)Nc3cccc(C(=O)Nc4cccc(NC(=O)CN5CCCC5)c4)c3)c2)c1
IC50 (MCF7 [12]): 34.1 µM | Ratio IC50 (A549 [2]): 0.5 | change in melting temperature (ΔTm) [4]: 0.3 °C | change in melting temperature (ΔTm) [5]: 3.4 °C | change in melting temperature (ΔTm) [6]: 6.8 °C | change in melting temperature (ΔTm) [7]: 10.5 °C | IC50 [9]: 22.8 µM | IC50 (A549 [13]): > 50 µM | Activity [10]: Active

O=C(CCN1CCCC1)Nc1cc(NC(=O)Nc2cc(NC(=O)CCN3CCCC3)cc(C(=O)Nc3ccccc3)c2)cc(C(=O)Nc2ccccc2)c1
IC50 (MCF7 [12]): 32.4 µM | Ratio IC50 (MCF7 [1]): 0.5 | Ratio IC50 (A549 [2]): 0.4 | change in melting temperature (ΔTm) [5]: 4.9 °C | change in melting temperature (ΔTm) [6]: 13.3 °C | change in melting temperature (ΔTm) [7]: 12.9 °C | IC50 [9]: 16.2 µM | IC50 (A549 [13]): 41.5 µM | Activity [10]: Active

O=C(CN1CCCC1)Nc1ccc(NC(=O)c2ccc(NC(=O)Nc3ccc(C(=O)Nc4ccc(NC(=O)CN5CCCC5)cc4)cc3)cc2)cc1
IC50 (MCF7 [12]): > 25 µM | Ratio IC50 (A549 [2]): 1 | IC50 [9]: > 25 µM | IC50 (A549 [13]): > 25 µM

O=C(CN1CCCC1)Nc1cccc(NC(=O)c2ccc(NC(=O)Nc3ccc(C(=O)Nc4cccc(NC(=O)CN5CCCC5)c4)cc3)cc2)c1
IC50 (MCF7 [12]): > 50 µM | Ratio IC50 (MCF7 [1]): 1 | Ratio IC50 (A549 [2]): 1 | change in melting temperature (ΔTm) [4]: 2.5 °C | change in melting temperature (ΔTm) [5]: 0.7 °C | change in melting temperature (ΔTm) [6]: 1.8 °C | change in melting temperature (ΔTm) [7]: 2 °C | IC50 [9]: > 50 µM | IC50 (A549 [13]): > 50 µM

O=C(CCCN1CCCC1)Nc1cccc(NC(=O)c2cccc(NC(=O)Nc3cccc(C(=O)Nc4cccc(NC(=O)CCCN5CCCC5)c4)c3)c2)c1
IC50 (MCF7 [12]): 49.6 µM | Ratio IC50 (A549 [2]): 0.5 | change in melting temperature (ΔTm) [5]: 7.8 °C | change in melting temperature (ΔTm) [6]: 13.6 °C | change in melting temperature (ΔTm) [7]: 16.3 °C | IC50 [9]: 26.4 µM | IC50 (A549 [13]): > 50 µM | Activity [10]: Active

O=C(CCCN1CCCC1)Nc1cc(NC(=O)Nc2cc(NC(=O)CCCN3CCCC3)cc(C(=O)Nc3ccccc3)c2)cc(C(=O)Nc2ccccc2)c1
IC50 (MCF7 [12]): 24.2 µM | Ratio IC50 (A549 [2]): 0.4 | change in melting temperature (ΔTm) [4]: 0.5 °C | change in melting temperature (ΔTm) [5]: 6.3 °C | change in melting temperature (ΔTm) [6]: 12.3 °C | change in melting temperature (ΔTm) [7]: 11.7 °C | IC50 [9]: 11 µM | IC50 (A549 [13]): 30.6 µM | Activity [10]: Active

O=C(CCN1CCCCC1)Nc1ccc(NC(=O)c2cccc(NC(=O)Nc3cccc(C(=O)Nc4ccc(NC(=O)CCN5CCCCC5)cc4)c3)c2)cc1
IC50 (MCF7 [12]): 5.1 µM | Activity (MCF7 [14]): 89.2% | Ratio IC50 (A549 [2]): 1 | Activity (MCF7 [15]): 1.33% | change in melting temperature (ΔTm) [4]: 0.1 °C | Activity (MCF7 [16]): 84.3% | change in melting temperature (ΔTm) [5]: 7 °C | change in melting temperature (ΔTm) [6]: 5.2 °C | change in melting temperature (ΔTm) [7]: 7.1 °C | IC50 [9]: > 50 µM | IC50 (A549 [13]): > 50 µM | Activity [10]: Active | Activity (MCF7 [17]): 1.29%

O=C(CN1CCCC1)Nc1cc(NC(=O)Nc2cc(NC(=O)CN3CCCC3)cc(C(=O)Nc3ccccc3)c2)cc(C(=O)Nc2ccccc2)c1
IC50 (MCF7 [12]): 21.9 µM | Ratio IC50 (MCF7 [1]): 0.6 | Ratio IC50 (A549 [2]): 0.3 | change in melting temperature (ΔTm) [5]: 5.3 °C | change in melting temperature (ΔTm) [6]: 13.6 °C | change in melting temperature (ΔTm) [7]: 8.7 °C | IC50 [9]: 13.8 µM | IC50 (A549 [13]): > 50 µM | Activity [10]: Active

C[n+]1ccc(-c2c3nc(c(-c4cc[n+](C)cc4)c4ccc([nH]4)c(-c4cc[n+](C)cc4)c4nc(c(-c5cc[n+](C)cc5)c5ccc2[nH]5)C=C4)C=C3)cc1 [TMPYP4 CHLORIDE]
EC50 [3]: 8.9 µM
